How the values were obtained:
Heart [1] = assay: Cardiotoxicity in Langendorff-perfused Sprague-Dawley rat heart assessed as atrioventricular conduction time at 0.01 uM by ECG analysis (reference value: 45.62 +/- 4.49 milliseconds); format: toxicity, tissue-based
Heart [2] = assay: Cardiotoxicity in Langendorff-perfused Sprague-Dawley rat heart assessed as time duration of cardiac cycle length at 1 uM by ECG analysis (reference value: 238.38 +/- 9.23 milliseconds); format: toxicity, tissue-based
Heart [3] = assay: Cardiotoxicity in Langendorff-perfused Sprague-Dawley rat heart assessed as intraventricular conduction time at 0.1 uM by ECG analysis (reference value: 14.26 +/- 0.71 milliseconds); format: toxicity, tissue-based, Cardiac ventricle
Cannabinoid receptor 2 = Cannabinoid receptor 2 (Homo sapiens, UniProt P34972); assay: Displacement of [3H]-CP-55940 from human recombinant CB2 receptor expressed in HEK293 cells after 90 mins; format: cell-based
Sequence of Cannabinoid receptor 2 (P34972 whole entry): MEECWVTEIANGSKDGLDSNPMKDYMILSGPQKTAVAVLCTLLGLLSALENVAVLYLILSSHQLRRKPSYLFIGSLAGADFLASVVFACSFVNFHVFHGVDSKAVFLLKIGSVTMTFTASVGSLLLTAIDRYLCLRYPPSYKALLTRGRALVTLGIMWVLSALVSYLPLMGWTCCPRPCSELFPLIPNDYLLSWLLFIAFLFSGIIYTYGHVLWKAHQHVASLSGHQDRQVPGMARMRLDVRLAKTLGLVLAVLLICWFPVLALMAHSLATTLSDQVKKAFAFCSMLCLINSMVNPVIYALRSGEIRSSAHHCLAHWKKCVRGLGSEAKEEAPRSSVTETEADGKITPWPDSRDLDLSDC
Method in brief: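 Membranes from HEK-293 cells stably expressing human CB1 (Bmax 2.9 pmol/mg) or CB2 (Bmax 6.0 pmol/mg) incubated 90 min at 30 °C with [3H]-CP-55,940: 0.4 nM for CB1, 0.53 nM for CB2. Non-specific binding defined with 10 µM WIN 55212-2.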

Salmonella typhimurium = assay: Mutagenicity in Salmonella typhimurium TA98 assessed as increase in number of colonies at 1 uM by Ames test; format: toxicity, organism-based; conditions: salmonella enterica subsp. enterica serovar typhimurium
Monoglyceride lipase = molecular target: T1, Monoglyceride lipase (Rattus norvegicus, UniProt Q8R431); assay: Inhibition of MAGL in rat brain membranes preincubated for 20 mins followed by fluorophosphonate-rhodamine addition measured after 30 mins by competitive affinity based proteomic profiling assay; format: cell membranes, Membrane
T1 sequence (Q8R431 whole entry): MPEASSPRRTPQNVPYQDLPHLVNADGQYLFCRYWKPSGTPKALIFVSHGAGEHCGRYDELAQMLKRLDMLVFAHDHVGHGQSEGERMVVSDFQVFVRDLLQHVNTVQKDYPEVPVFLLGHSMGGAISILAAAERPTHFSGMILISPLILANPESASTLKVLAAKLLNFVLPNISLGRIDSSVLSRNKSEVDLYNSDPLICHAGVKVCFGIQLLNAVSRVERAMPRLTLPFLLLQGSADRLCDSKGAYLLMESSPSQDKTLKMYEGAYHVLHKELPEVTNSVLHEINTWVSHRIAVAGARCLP
Method in brief: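 Rat brain membranes (1 mg/mL) preincubated with 1–1000 nM inhibitor or DMSO for 20 min at 37 °C. FP-rhodamine then added and incubated a further 30 min at 37 °C. Samples run on SDS-PAGE and serine hydrolase bands quantified by in-gel fluorescence.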

**Q.** `O=C1[C@H](c2ccc(F)cc2)[C@@H](c2ccc3c(c2)OCO3)N1C1CCN(C(=O)n2cncn2)CC1` (racemic) was tested. Which Time (Heart [1]) did it give?
**A.** 46.46 ms

**Q.** What about the Time (Heart [2]) of the same compound?
**A.** 235.48 ms

**Q.** And the Time (Heart [3])?
**A.** 13.75 ms

**Q.** And the IC50 (Cannabinoid receptor 2)?
**A.** > 10000 nM

**Q.** What about the Activity (Salmonella typhimurium) of the same compound?
**A.** Non-toxic

**Q.** And the IC50 (Monoglyceride lipase)?
**A.** 10 nM
